Laboratory results reported in ChEMBL document CHEMBL1833921, “Synthesis and biological evaluation of phenstatin metabolites” (Bioorg Med Chem, 2011).

System: CAKI-1
Experiment: Cytotoxicity against human Caki1 cells after 48 hrs by sulforhodamine B assay
Format: functional
Conditions: CAKI-1, 48 h

Compound | GI50
COc1ccc(C(=O)c2cc(OC)c(O)c(OC)c2)cc1OC | 3.01 µM
COc1cc(C(=O)c2ccc(OC)c(O)c2OC)cc(OC)c1O | 1.9 µM

System: DU-145
Experiment: Cytotoxicity against human DU145 cells after 48 hrs by sulforhodamine B assay
Format: functional
Conditions: DU-145, 48 h

Compound | GI50
COc1ccc(C(=O)c2cc(OC)c(O)c(OC)c2)cc1OC | 4.49 µM
COc1cc(C(=O)c2ccc(OC)c(O)c2OC)cc(OC)c1O | 0.818 µM

System: SF-295
Experiment: Cytotoxicity against human SF295 cells after 48 hrs by sulforhodamine B assay
Format: functional
Conditions: SF-295, 48 h

Compound | GI50
COc1ccc(C(=O)c2cc(OC)c(O)c(OC)c2)cc1OC | 2.08 µM
COc1cc(C(=O)c2ccc(OC)c(O)c2OC)cc(OC)c1O | 1.4 µM

System: CCRF-CEM
Experiment: Cytotoxicity against human CCRF-CEM cells after 48 hrs by sulforhodamine B assay
Format: functional
Conditions: not given

Compound | GI50
COc1ccc(C(=O)c2cc(OC)c(O)c(OC)c2)cc1OC | 4.05 µM
COc1cc(C(=O)c2ccc(OC)c(O)c2OC)cc(OC)c1O | 0.896 µM

System: HCT-15
Experiment: Cytotoxicity against human HCT15 cells after 48 hrs by sulforhodamine B assay
Format: functional
Conditions: HCT-15, 48 h

Compound | GI50
COc1ccc(C(=O)c2cc(OC)c(O)c(OC)c2)cc1OC | 2.07 µM
COc1cc(C(=O)c2ccc(OC)c(O)c2OC)cc(OC)c1O | 0.611 µM

System: K562
Experiment: Cytotoxicity against human K562 cells after 48 hrs by sulforhodamine B assay
Format: functional
Conditions: K562, 48 h

Compound | GI50
COc1ccc(C(=O)c2cc(OC)c(O)c(OC)c2)cc1OC | 0.666 µM
COc1cc(C(=O)c2ccc(OC)c(O)c2OC)cc(OC)c1O | 0.153 µM

System: HCT-116
Experiment: Cytotoxicity against human HCT116 cells after 48 hrs by sulforhodamine B assay
Format: functional
Conditions: HCT-116, 48 h

Compound | GI50
COc1ccc(C(=O)c2cc(OC)c(O)c(OC)c2)cc1OC | 2.5 µM
COc1cc(C(=O)c2ccc(OC)c(O)c2OC)cc(OC)c1O | 1.41 µM

System: EKVX
Experiment: Cytotoxicity against human EKVX cells after 48 hrs by sulforhodamine B assay
Format: functional
Conditions: not given

Compound | GI50
COc1ccc(C(=O)c2cc(OC)c(O)c(OC)c2)cc1OC | > 100 µM
COc1cc(C(=O)c2ccc(OC)c(O)c2OC)cc(OC)c1O | 4.76 µM

System: UACC-62
Experiment: Cytotoxicity against human UACC62 cells after 48 hrs by sulforhodamine B assay
Format: functional
Conditions: UACC-62, 48 h

Compound | GI50
COc1ccc(C(=O)c2cc(OC)c(O)c(OC)c2)cc1OC | 8.41 µM
COc1cc(C(=O)c2ccc(OC)c(O)c2OC)cc(OC)c1O | 5.01 µM

System: SF-268
Experiment: Cytotoxicity against human SF268 cells after 48 hrs by sulforhodamine B assay
Format: functional
Conditions: SF-268, 48 h

Compound | GI50
COc1cc(C(=O)c2ccc(OC)c(O)c2OC)cc(OC)c1O | 4.25 µM

System: COLO 205
Experiment: Cytotoxicity against human COLO205 cells after 48 hrs by sulforhodamine B assay
Format: functional
Conditions: COLO 205, 48 h

Compound | GI50
COc1ccc(C(=O)c2cc(OC)c(O)c(OC)c2)cc1OC | 14.2 µM
COc1cc(C(=O)c2ccc(OC)c(O)c2OC)cc(OC)c1O | 4.83 µM

System: NCI-H522
Experiment: Cytotoxicity against human NCI-H522 cells after 48 hrs by sulforhodamine B assay
Format: functional
Conditions: NCI-H522, 48 h

Compound | GI50
COc1ccc(C(=O)c2cc(OC)c(O)c(OC)c2)cc1OC | 3.64 µM
COc1cc(C(=O)c2ccc(OC)c(O)c2OC)cc(OC)c1O | 0.29 µM

System: KM12
Experiment: Cytotoxicity against human KM12 cells after 48 hrs by sulforhodamine B assay
Format: functional
Conditions: KM12, 48 h

Compound | GI50
COc1ccc(C(=O)c2cc(OC)c(O)c(OC)c2)cc1OC | 1.09 µM
COc1cc(C(=O)c2ccc(OC)c(O)c2OC)cc(OC)c1O | 0.409 µM

System: OVCAR-4
Experiment: Cytotoxicity against human OVCAR4 cells after 48 hrs by sulforhodamine B assay
Format: functional
Conditions: OVCAR-4, 48 h

Compound | GI50
COc1ccc(C(=O)c2cc(OC)c(O)c(OC)c2)cc1OC | > 100 µM
COc1cc(C(=O)c2ccc(OC)c(O)c2OC)cc(OC)c1O | 100 µM

System: UO-31
Experiment: Cytotoxicity against human UO31 cells after 48 hrs by sulforhodamine B assay
Format: functional
Conditions: UO-31, 48 h

Compound | GI50
COc1ccc(C(=O)c2cc(OC)c(O)c(OC)c2)cc1OC | 2.16 µM
COc1cc(C(=O)c2ccc(OC)c(O)c2OC)cc(OC)c1O | 16.6 µM

System: SN12C
Experiment: Cytotoxicity against human SN12C cells after 48 hrs by sulforhodamine B assay
Format: functional
Conditions: not given

Compound | GI50
COc1ccc(C(=O)c2cc(OC)c(O)c(OC)c2)cc1OC | 6.68 µM
COc1cc(C(=O)c2ccc(OC)c(O)c2OC)cc(OC)c1O | 13.7 µM

System: Hs-578T
Experiment: Cytotoxicity against human HS578T cells after 48 hrs by sulforhodamine B assay
Format: functional
Conditions: not given

Compound | GI50
COc1ccc(C(=O)c2cc(OC)c(O)c(OC)c2)cc1OC | 4.92 µM
COc1cc(C(=O)c2ccc(OC)c(O)c2OC)cc(OC)c1O | 0.358 µM

System: NCI-H460
Experiment: Cytotoxicity against human NCI-H460 cells after 48 hrs by sulforhodamine B assay
Format: functional
Conditions: NCI-H460, 48 h

Compound | GI50
COc1ccc(C(=O)c2cc(OC)c(O)c(OC)c2)cc1OC | 3.44 µM
COc1cc(C(=O)c2ccc(OC)c(O)c2OC)cc(OC)c1O | 1.97 µM

System: MDA-MB-468
Experiment: Cytotoxicity against human MDA-MB-468 cells after 48 hrs by sulforhodamine B assay
Format: functional
Conditions: MDA-MB-468, 48 h

Compound | GI50
COc1ccc(C(=O)c2cc(OC)c(O)c(OC)c2)cc1OC | 1.97 µM
COc1cc(C(=O)c2ccc(OC)c(O)c2OC)cc(OC)c1O | 0.864 µM

System: OVCAR-3
Experiment: Cytotoxicity against human OVCAR3 cells after 48 hrs by sulforhodamine B assay
Format: functional
Conditions: OVCAR-3, 48 h

Compound | GI50
COc1ccc(C(=O)c2cc(OC)c(O)c(OC)c2)cc1OC | 2.33 µM
COc1cc(C(=O)c2ccc(OC)c(O)c2OC)cc(OC)c1O | 0.363 µM

System: MDA-MB-231
Experiment: Cytotoxicity against human MDA-MB-231/ATCC cells after 48 hrs by sulforhodamine B assay
Format: functional
Conditions: MDA-MB-231, 48 h

Compound | GI50
COc1ccc(C(=O)c2cc(OC)c(O)c(OC)c2)cc1OC | 4.79 µM
COc1cc(C(=O)c2ccc(OC)c(O)c2OC)cc(OC)c1O | 2.16 µM

System: SK-OV-3
Experiment: Cytotoxicity against human SKOV3 cells after 48 hrs by sulforhodamine B assay
Format: functional
Conditions: SK-OV-3, 48 h

Compound | GI50
COc1ccc(C(=O)c2cc(OC)c(O)c(OC)c2)cc1OC | 2.2 µM
COc1cc(C(=O)c2ccc(OC)c(O)c2OC)cc(OC)c1O | 0.912 µM

System: A549
Experiment: Cytotoxicity against human A549/ATCC cells after 48 hrs by sulforhodamine B assay
Format: functional
Conditions: A549, 48 h

Compound | GI50
COc1ccc(C(=O)c2cc(OC)c(O)c(OC)c2)cc1OC | 59.1 µM
COc1cc(C(=O)c2ccc(OC)c(O)c2OC)cc(OC)c1O | 3.47 µM

System: SF-539
Experiment: Cytotoxicity against human SF539 cells after 48 hrs by sulforhodamine B assay
Format: functional
Conditions: SF-539, 48 h

Compound | GI50
COc1ccc(C(=O)c2cc(OC)c(O)c(OC)c2)cc1OC | 2.96 µM
COc1cc(C(=O)c2ccc(OC)c(O)c2OC)cc(OC)c1O | 0.611 µM

System: NCI/ADR-RES
Experiment: Cytotoxicity against human NCI/ADR-RES cells after 48 hrs by sulforhodamine B assay
Format: functional
Conditions: not given

Compound | GI50
COc1ccc(C(=O)c2cc(OC)c(O)c(OC)c2)cc1OC | 0.854 µM
COc1cc(C(=O)c2ccc(OC)c(O)c2OC)cc(OC)c1O | 0.515 µM

System: SK-MEL-2
Experiment: Cytotoxicity against human SK-MEL-2 cells after 48 hrs by sulforhodamine B assay
Format: functional
Conditions: SK-MEL-2, 48 h

Compound | GI50
COc1ccc(C(=O)c2cc(OC)c(O)c(OC)c2)cc1OC | 5.29 µM
COc1cc(C(=O)c2ccc(OC)c(O)c2OC)cc(OC)c1O | 100 µM

System: HCC 2998
Experiment: Cytotoxicity against human HCC2998 cells after 48 hrs by sulforhodamine B assay
Format: functional
Conditions: HCC 2998, 48 h

Compound | GI50
COc1cc(C(=O)c2ccc(OC)c(O)c2OC)cc(OC)c1O | 2.89 µM

System: SK-MEL-28
Experiment: Cytotoxicity against human SK-MEL-28 cells after 48 hrs by sulforhodamine B assay
Format: functional
Conditions: SK-MEL-28, 48 h

Compound | GI50
COc1ccc(C(=O)c2cc(OC)c(O)c(OC)c2)cc1OC | 9.46 µM
COc1cc(C(=O)c2ccc(OC)c(O)c2OC)cc(OC)c1O | 100 µM

System: HL-60(TB)
Experiment: Cytotoxicity against human HL-60(TB) cells after 48 hrs by sulforhodamine B assay
Format: functional
Conditions: HL-60, 48 h

Compound | GI50
COc1ccc(C(=O)c2cc(OC)c(O)c(OC)c2)cc1OC | 1.25 µM
COc1cc(C(=O)c2ccc(OC)c(O)c2OC)cc(OC)c1O | 0.364 µM

System: A498
Experiment: Cytotoxicity against human A498 cells after 48 hrs by sulforhodamine B assay
Format: functional
Conditions: A498, 48 h

Compound | GI50
COc1ccc(C(=O)c2cc(OC)c(O)c(OC)c2)cc1OC | 3.36 µM
COc1cc(C(=O)c2ccc(OC)c(O)c2OC)cc(OC)c1O | 1.7 µM

System: M14
Experiment: Cytotoxicity against human M14 cells after 48 hrs by sulforhodamine B assay
Format: functional
Conditions: M14, 48 h

Compound | GI50
COc1ccc(C(=O)c2cc(OC)c(O)c(OC)c2)cc1OC | 0.902 µM
COc1cc(C(=O)c2ccc(OC)c(O)c2OC)cc(OC)c1O | 0.455 µM

System: MDA-MB-435
Experiment: Cytotoxicity against human MDA-MB-435 cells after 48 hrs by sulforhodamine B assay
Format: functional
Conditions: MDA-MB-435, 48 h

Compound | GI50
COc1ccc(C(=O)c2cc(OC)c(O)c(OC)c2)cc1OC | 0.273 µM
COc1cc(C(=O)c2ccc(OC)c(O)c2OC)cc(OC)c1O | 0.282 µM

System: MCF7
Experiment: Cytotoxicity against human MCF7 cells after 48 hrs by sulforhodamine B assay
Format: functional
Conditions: MCF7, 48 h

Compound | GI50
COc1ccc(C(=O)c2cc(OC)c(O)c(OC)c2)cc1OC | 0.433 µM
COc1cc(C(=O)c2ccc(OC)c(O)c2OC)cc(OC)c1O | 1.01 µM

System: OVCAR-5
Experiment: Cytotoxicity against human OVCAR5 cells after 48 hrs by sulforhodamine B assay
Format: functional
Conditions: OVCAR-5, 48 h

Compound | GI50
COc1ccc(C(=O)c2cc(OC)c(O)c(OC)c2)cc1OC | 12.9 µM
COc1cc(C(=O)c2ccc(OC)c(O)c2OC)cc(OC)c1O | 4.92 µM

System: not listed separately
Experiment: Inhibition of bovine brain tubulin polymerization after 30 mins by turbidimetry analysis
Design: species or system Bos taurus
Conditions: not given
Method in brief: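 Lyophilized bovine brain tubulin (97%) reconstituted to 5 mg/mL in 80 mM PIPES pH 6.9, 2 mM MgCl₂, 0.5 mM EGTA, 1.0 mM GTP and 5% glycerol. Compound in DMSO was added to this solution in a quartz cuvette at 0 °C. Assembly was followed as the rise in absorbance at 340 nm at 37 °C. IC₅₀ is the molar concentration halving the extent of assembly after 30 min.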

Compound | IC50
COc1ccc(C(=O)c2cc(OC)c(O)c(OC)c2)cc1OC | > 100 µM
COc1cc(C(=O)c2ccc(OC)c(O)c2OC)cc(OC)c1O | 14.9 µM

System: RXF 393
Experiment: Cytotoxicity against human RXF393 cells after 48 hrs by sulforhodamine B assay
Format: functional
Conditions: RXF 393, 48 h

Compound | GI50
COc1ccc(C(=O)c2cc(OC)c(O)c(OC)c2)cc1OC | 1.88 µM
COc1cc(C(=O)c2ccc(OC)c(O)c2OC)cc(OC)c1O | 0.755 µM

System: NCI-H322M
Experiment: Cytotoxicity against human NCI-H322M cells after 48 hrs by sulforhodamine B assay
Format: functional
Conditions: not given

Compound | GI50
COc1ccc(C(=O)c2cc(OC)c(O)c(OC)c2)cc1OC | 3.44 µM
COc1cc(C(=O)c2ccc(OC)c(O)c2OC)cc(OC)c1O | 4.99 µM
